High-throughput results as filed in PubChem.
KCNK9 block: inhibitors of human KCNK9 two-pore domain potassium channel; Q9NPC2; AID 488922; 310,000 compounds, 1.2% hits; HEK293 KCNK9, FluxOR thallium flux fluorescence; hits give low values; B-score at 10 µM;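 active = ratio B-score over 3 SD below the library mean, with starting fluorescence within 5 SD of its mean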;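 also: negative B-score means less thallium flux so channel inhibition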
KCNQ1 pot: potentiators or activators of human KCNQ1 potassium channel; 310,000 compounds, 0.35% hits; B-score at 10 µM; AID 2648; CHO-K1 KCNQ1, thallium flux FluxOR fluorescence; hits give high values;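 active = fluorescence ratio B-score, a plate-corrected score, at least three library SD, with initial intensity B-score within 5 SD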
Target sequence (P51787 whole entry, looked up): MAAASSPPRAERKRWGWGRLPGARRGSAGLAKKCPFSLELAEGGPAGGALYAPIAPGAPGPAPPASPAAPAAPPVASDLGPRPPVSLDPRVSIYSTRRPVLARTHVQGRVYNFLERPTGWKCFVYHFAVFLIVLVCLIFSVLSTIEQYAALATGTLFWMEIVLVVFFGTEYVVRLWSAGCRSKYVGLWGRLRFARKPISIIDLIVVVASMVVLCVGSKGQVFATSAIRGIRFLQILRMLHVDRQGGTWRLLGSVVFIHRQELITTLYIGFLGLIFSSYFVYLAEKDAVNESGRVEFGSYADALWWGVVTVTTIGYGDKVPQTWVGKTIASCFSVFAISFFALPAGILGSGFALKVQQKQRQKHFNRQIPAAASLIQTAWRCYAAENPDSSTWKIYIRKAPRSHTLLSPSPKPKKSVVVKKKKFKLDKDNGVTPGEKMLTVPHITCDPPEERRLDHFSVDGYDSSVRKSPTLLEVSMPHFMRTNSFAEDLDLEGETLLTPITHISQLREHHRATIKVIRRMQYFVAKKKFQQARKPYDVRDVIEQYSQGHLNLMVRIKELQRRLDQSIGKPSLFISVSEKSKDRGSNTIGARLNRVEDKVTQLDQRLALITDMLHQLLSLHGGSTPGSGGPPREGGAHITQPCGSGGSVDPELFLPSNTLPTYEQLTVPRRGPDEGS
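Medium – assay buffer, equal DMSO in all wells · Material – CHO-K1 cell line with stable KCNQ1 potassium channel expression · Signal – kinetic FluxOR thallium fluorescence, 10-s 1-Hz baseline, 110-s post-stimulus read · Compound – single concentration per compound, DMSO matched to controls · Schedule – 37 °C overnight plating, 90-min dark dye load, 20-min compound pretreatment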
Kir21 block: Kir2.1 (mouse) channel inhibition. 310,000 compounds, 0.85% hits. P35561. AID 1672. B-score at 10 µM. HEK293-Kir2.1, FluxOR thallium flux fluorescence; hits give low values;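 active = fluorescence ratio B-score at or below minus 3 SD of library scores, with starting-brightness B-score within 2 SD, cut at about -4.2 in these data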;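 also: channel flux triggered by added potassium and thallium sulfate stimulus; B-score of peak minus minimum fluorescence over baseline after thallium stimulus; more negative B-score means stronger Kir2.1 block with less thallium influx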
KCNQ1 block: blocks the human KCNQ1 potassium channel. B-score at 10 µM. CHO-K1 KCNQ1, FluxOR thallium flux fluorescence; hits give high values. P51787. 310,000 compounds, 1.3% hits;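 active = compounds whose thallium flux B-score, printed positive for inhibition, exceeds three library SD while starting fluorescence stays within three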;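 also: channel opened by potassium depolarization with thallium stimulus after 20 min compound exposure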
hERG rescue: hERG (human) protection from proarrhythmic block. Q12809. CHO-hERG, FluxOR thallium flux, dofetilide IC70 present. activation (rescue from dofetilide block), less the hit threshold, % at 10 µM. 310,000 compounds, 0.51% hits. AID 1511;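 active = activation above the mean of controls blocked by dofetilide plus 5 SD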;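 also: thallium influx through hERG after potassium depolarization seen as dye fluorescence rise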
KCNK3 inh: human KCNK3 channel inhibition, primary screen; B-score at 10 µM; CHO-KCNK3 thallium flux, FluxOR fluorescence; hits give low values; AID 602410; O14649; 340,000 compounds, 0.84% hits;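 active = B-score under library mean minus 4 SD, starting fluorescence ratio at most library mean plus 5 SD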;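 also: more negative B-score means stronger inhibition of thallium flux through KCNK3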
Active calls of the source: *. Compounds with a hit are over-represented: about 3.7% of the library has one in this group of screens.

How did Cc1cccc(NC(=S)NC(=O)c2cc(-c3ccccc3)nc3ccccc23)c1 do in these assays?
KCNK9 block: inactive; KCNQ1 pot: 18*; Kir21 block: 0.96; KCNQ1 block: inactive; hERG rescue: 6.1*; KCNK3 inh: inactive

Results for O=C1[C@H]2[C@@H](c3ccc(F)cc3)N3C(=O)N(c4cccc(Cl)c4)C(=O)[C@@]3(Cc3ccccc3)[C@H]2C(=O)N1C1CCCCC1 ?
KCNK9 block: inactive; KCNQ1 pot: inactive; Kir21 block: -0.64; KCNQ1 block: 7*; hERG rescue: -3; KCNK3 inh: inactive

What do the screens show for `NS(=O)(=O)c1ccc(NC(=S)Nc2ccc(OCc3ccccc3)cc2)cc1`?
KCNK9 block: inactive; KCNQ1 pot: 30*; Kir21 block: 2.5; KCNQ1 block: inactive; hERG rescue: -4; KCNK3 inh: inactive

What do the screens show for `O=[N+]([O-])c1ccc(-[n+]2ccc3ccccc3c2)c([N+](=O)[O-])c1`?
KCNK9 block: inactive; KCNQ1 pot: inactive; Kir21 block: -4.7*; KCNQ1 block: inactive; hERG rescue: -13; KCNK3 inh: inactive

Results for COc1ccc(NC(=O)C(=O)NNC(=O)COc2ccc(Cl)cc2)c(OC)c1 ?
KCNK9 block: inactive; KCNQ1 pot: 69*; Kir21 block: 0.06; KCNQ1 block: inactive; hERG rescue: 16*; KCNK3 inh: inactive

What do the screens show for `CCOc1ccc(N(C)C(=O)CCc2nnc3ccc(N4CCC5(CC4)OCCO5)nn23)cc1`?
KCNK9 block: inactive; KCNQ1 pot: inactive; Kir21 block: -1.2; KCNQ1 block: inactive; hERG rescue: -6; KCNK3 inh: inactive

Results for Cc1[nH]n(-c2ccccc2)c(=O)c1C(c1ccccc1[N+](=O)[O-])C(C#N)C#N (centres undefined) ?
KCNK9 block: inactive; KCNQ1 pot: inactive; Kir21 block: -0.95; KCNQ1 block: inactive; hERG rescue: -9; KCNK3 inh: inactive

Results for CCC(=O)NC(=S)NNC(=O)COc1ccc(Br)cc1 ?
KCNK9 block: inactive; KCNQ1 pot: inactive; Kir21 block: 0.39; KCNQ1 block: inactive; hERG rescue: -9; KCNK3 inh: inactive

How did COc1ccc(CCNC(=O)COC(=O)Cc2c[nH]c3ccccc23)cc1OC do in these assays?
KCNK3 inh: inactive

What do the screens show for `O=C(NC(=S)Nc1cc(C(F)(F)F)ccc1Cl)c1ccccc1`?
KCNK9 block: inactive; KCNQ1 pot: inactive; Kir21 block: 1.3; KCNQ1 block: inactive; hERG rescue: 4.7*; KCNK3 inh: inactive

Results for CC(=O)C1CCC2C3CCC4=CC(=O)CCC4(C)C3(F)C(O)CC12C (centres undefined) ?
KCNK3 inh: inactive

How did CCc1cc(-c2n[nH]c(=S)n2C(C)c2ccccc2)cs1 (centres undefined) do in these assays?
KCNK9 block: inactive; KCNQ1 pot: inactive; Kir21 block: -7.8*; KCNQ1 block: inactive; hERG rescue: -7; KCNK3 inh: inactive

What do the screens show for `CC[C@@]1(C(=O)OC)N[C@H](CN(C)C(=O)COC)[C@@H]2C(=O)N(Cc3ccccc3)C(=O)[C@@H]21`?
KCNK3 inh: inactive

How did Cc1ccc(OCCSc2nc(NC(C)C)nc(NC(C)C)n2)cc1 do in these assays?
KCNK9 block: inactive; KCNQ1 pot: inactive; Kir21 block: 0.18; KCNQ1 block: 6*; hERG rescue: -16; KCNK3 inh: inactive

What do the screens show for `CCCN1C(=O)/C(=C\C=C2\N(CC)c3ccccc3C2(C)C)SC1=S`?
KCNK9 block: inactive; KCNQ1 pot: inactive; Kir21 block: -2.3; KCNQ1 block: 9*; hERG rescue: -39; KCNK3 inh: inactive

Results for COc1cc(NC(=S)N2CCC(C(O)(c3ccccc3)c3ccccc3)CC2)cc(OC)c1 ?
KCNK9 block: inactive; KCNQ1 pot: 23*; Kir21 block: 0.46; KCNQ1 block: inactive; hERG rescue: -3; KCNK3 inh: inactive

What do the screens show for `O=C(NC(=S)Nc1nc2ccccc2s1)c1ccco1`?
KCNK9 block: inactive; KCNQ1 pot: 34*; Kir21 block: 0.11; KCNQ1 block: inactive; hERG rescue: 9.2*; KCNK3 inh: inactive

How did CN(C)c1cc[n+](CC(=O)Nc2cc(C(F)(F)F)ccc2Cl)cc1 do in these assays?
KCNK9 block: inactive; KCNQ1 pot: inactive; Kir21 block: -0.31; KCNQ1 block: inactive; hERG rescue: 3; KCNK3 inh: inactive

How did CCNC(=O)COC(=O)c1cc(S(=O)(=O)N2CCCc3ccccc32)ccc1Cl do in these assays?
KCNK9 block: inactive; KCNQ1 pot: inactive; Kir21 block: -4.4*; KCNQ1 block: inactive; hERG rescue: -8; KCNK3 inh: inactive

Results for COc1cc2c(cc1OC)C(c1cccc(OC)c1OC)CC(=O)N2 (centres undefined) ?
KCNK9 block: inactive; KCNQ1 pot: inactive; Kir21 block: -0.1; KCNQ1 block: inactive; hERG rescue: -7; KCNK3 inh: inactive

Results for O=C(O)/C=C\C(=O)Nc1ccc(N2CCN(c3ccc(Cl)cc3)CC2)cc1 ?
KCNK9 block: inactive; KCNQ1 pot: inactive; Kir21 block: 1.1; KCNQ1 block: inactive; hERG rescue: -1; KCNK3 inh: inactive

What do the screens show for `COc1cccc(CN(CC(=O)NCc2ccco2)C(=O)CNS(=O)(=O)c2ccccc2)c1`?
KCNK9 block: inactive; KCNQ1 pot: inactive; Kir21 block: 2.3; KCNQ1 block: inactive; hERG rescue: -5; KCNK3 inh: inactive

What do the screens show for `O=C(Nc1ccc(Cl)cc1)Nc1nnc(-c2ccncc2)s1`?
KCNK9 block: inactive; KCNQ1 pot: inactive; Kir21 block: -0.41; KCNQ1 block: inactive; hERG rescue: -11; KCNK3 inh: inactive

What do the screens show for `Nc1nc(=O)c2ccccc2s1`?
KCNK3 inh: inactive

What do the screens show for `CC(C)NC1=C(Cl)C(=O)c2ccccc2C1=O`?
KCNK9 block: inactive; KCNQ1 pot: inactive; Kir21 block: -0.96; KCNQ1 block: inactive; hERG rescue: 4.9*; KCNK3 inh: inactive

What do the screens show for `CCOc1ccc(CCNC(=O)C2CC(=O)N(c3ccc4c(c3)OCCO4)C2)cc1OCC` (centres undefined)?
KCNK9 block: inactive; KCNQ1 pot: inactive; Kir21 block: 0.76; KCNQ1 block: inactive; hERG rescue: -14; KCNK3 inh: inactive

Results for COC(=O)c1cc(NC(=O)c2cc(-c3ccc(Cl)cc3)oc2C(F)(F)F)ccc1N1CCOCC1 ?
KCNK9 block: inactive; KCNQ1 pot: inactive; Kir21 block: 0.98; KCNQ1 block: 7*; hERG rescue: -13; KCNK3 inh: inactive

How did CC(C)(C)NC(=O)CCCCCCCC(=O)NC(C)(C)C do in these assays?
KCNK9 block: inactive; KCNQ1 pot: inactive; Kir21 block: 1.9; KCNQ1 block: inactive; hERG rescue: -16; KCNK3 inh: inactive

What do the screens show for `Cc1cc(C(F)(F)F)n(-c2nc(C(=O)NN)cs2)n1`?
KCNK9 block: inactive; KCNQ1 pot: inactive; Kir21 block: 0.05; KCNQ1 block: inactive; hERG rescue: 5.0*; KCNK3 inh: inactive
